A selection: hits, their analogues and other compounds. The true share with any hit is near 2.3%.
m-calpain inh: inhibitors of pig calpain II, primary screen, biochemical, fluorogenic peptide substrate, 1536-well; purified calpain II, 30 min; inhibition, % at 16 µM; hit rate 0.37% among 220,000; AID 1236, 2008;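 active = inhibition above about 50%, limit read from the data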
NPY-Y2 PAM-ag: NPY-Y2 potentiators or agonists, primary screen, cell-based. cells expressing NPY-Y2, potentiator/agonist read-out. activation, % at 3.6 µM. hit rate 0.45% among 220,000. AID 1359, 2008; in the data active = activation above about 27%;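 also: cells stimulated with NPY near EC25 plus isoproterenol at EC100; 0% = vehicle plus submaximal agonist and 100% = vehicle plus saturating agonist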
Target sequence (P49146 whole entry, looked up): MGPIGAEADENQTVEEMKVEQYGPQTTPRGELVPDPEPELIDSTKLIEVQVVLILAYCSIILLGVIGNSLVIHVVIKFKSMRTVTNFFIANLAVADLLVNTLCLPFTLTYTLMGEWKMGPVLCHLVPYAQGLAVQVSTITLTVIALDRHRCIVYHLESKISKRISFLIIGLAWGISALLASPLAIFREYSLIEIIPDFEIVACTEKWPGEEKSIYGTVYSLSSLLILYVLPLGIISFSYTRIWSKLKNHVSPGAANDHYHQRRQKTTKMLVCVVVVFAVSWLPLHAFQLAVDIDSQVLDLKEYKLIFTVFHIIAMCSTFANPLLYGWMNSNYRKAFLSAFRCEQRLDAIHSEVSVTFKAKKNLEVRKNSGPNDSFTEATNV
NPY-Y1 antag: NPY-Y1 receptor antagonists, primary screen, cell-based; hit rate 1% among 200,000; inhibition, % at 3.6 µM; AID 1040, 2008; HEK293-CNG Y1 cells, membrane potential fluorescence; NPY at EC95, then isoproterenol; Neuropeptide Y receptor type 1 (Homo sapiens), P25929;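 active = inhibition above the campaign mean inhibition of all tested compounds plus 3 SD, cut at about 20% in these data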;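 also: 0% = DMSO wells given NPY plus isoproterenol and 100% = isoproterenol alone without NPY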
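Benchmarks – high control isoproterenol alone, low control NPY with isoproterenol · Material – HEK293 Y1/CNG channel cell line · Times – dye 3 h, compound 60 min room temperature, stimulation 45 min · Probe or stimulus – NPY (25 nM), isoproterenol (1 µM), Ro 20-1724 (25 µM) · Evaluation – % inhibition of NPY effect · Signal – fluorescence, membrane potential probe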
NPY1 pot ag: NPY-Y1 receptor potentiators or agonists, primary screen, cell-based. Neuropeptide Y receptor type 1 (Homo sapiens), P25929. NPY-Y1 expressing cells, potentiator/agonist activation. activation, % at 3.6 µM. hit rate 0.37% among 220,000; in the data active = activation above about 33%, passing the limit was not always enough;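 also: cells stimulated with NPY at EC10 then isoproterenol at EC100; 0% = low agonist plus stimulus and 100% = saturating agonist plus stimulus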
NPY-Y2 antag: NPY-Y2 receptor antagonists, primary screen, cell-based; Neuropeptide Y receptor type 2 (Homo sapiens), P49146; NPY-Y2 expressing cells, antagonist mode; inhibition, % at 2.7 µM; hit rate 0.99% among 140,000; AID 793, 2007; in the data active = inhibition above about 17%;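 also: 0% = vehicle with agonist challenge and 100% = reference antagonist with challenge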
TbHK1 inh: Trypanosoma brucei hexokinase 1 inhibitors, primary screen, biochemical, G6PDH-coupled NADH absorbance, MLSCN library; hexokinase 1 [Trypanosoma brucei]; recombinant TbHK1, G6PDH-coupled NADH A340; inhibition, % at 10 µM; hit rate 0.11% among 220,000; AID 1430, 2008;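 active = inhibition of 50% or more in the single-dose primary screen; inactive = inhibition below 50%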
NPY-Y1 antag ct: NPY-Y1 receptor antagonists, selectivity check, counter-screen for NPY-Y2 antagonist project, cell-based | cell-based NPY-Y1 antagonism counterscreen | hit rate 19% among 710 | shares compounds with NPY-Y2 antag | inhibition, % at 3.6 µM; in the data active = inhibition above about 20%;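 also: cells challenged with NPY then isoproterenol with cAMP sensed through a CNG channel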
NPY-Y2 ant conf: NPY-Y2 receptor antagonists, retest of hits, confirmation, HEK293-CNG cells, membrane potential fluorescence, triplicate | HEK293 NPY-Y2 CNG channel | inhibition, % at 2.8 µM | shares compounds with NPY-Y2 antag | AID 1257, 2008 | hit rate 32% among 710;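 active = mean inhibition of triplicate wells above the hit cutoff set in the primary screen, cut at about 17% in these data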;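 also: 0% = DMSO with NPY challenge and 100% = BIIE0246 high control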
* marks the source's active call; other numbers are inactive results; · = not tested or not shown.

SMILES	m-calpain inh	NPY-Y2 PAM-ag	NPY-Y1 antag	NPY1 pot ag	NPY-Y2 antag	TbHK1 inh	NPY-Y1 antag ct	NPY-Y2 ant conf
CC(C)(C)c1ccc(/C=C/C(=O)N2CCc3ccccc3C2)cc1	35.3	-36.0	8.0	-46.6	10.1	6.0	·	·
COc1ccc(OC)c(-c2cc(C(=O)N3CCCc4ccccc43)no2)c1	25.5	-30.6	18.7	-33.4	17.5*	-8.7	9.8	5.4
CCOC(=O)c1c(N2C(=O)Nc3ccccc3N2O)sc2c1CCCC2	-9.2	4.9	-0.2	17.8	3.8	20.6	·	·
CC1CCN(CCCNC(=O)c2ccc(CSCc3cccc(Cl)c3)o2)CC1	7.5	-7.1	12.1	-24.5	17.4*	6.9	9.0	12.5
Cc1ccc(C)c(OCC(O)CN2C(C)CCCC2C)c1 (configuration not stated)	12.7	-15.0	11.0	-35.3	8.6	-3.2	·	·
Cc1ccc(OCCN2C(=O)CSC2=O)cc1	-14.6	0.0	0.3	-18.8	3.6	-12.5	·	·
OCCNCc1cc(Br)ccc1OCc1ccccc1Cl	1.7	-24.7	4.8	-68.1	21.9*	8.8	9.5	16.1
Nc1nonc1C(=O)NCCNCc1ccccc1OCc1ccccc1F	13.7	-26.8	15.9	-42.9	16.0	5.8	·	·
O=C(NC1CCCC1)C(c1cccnc1)N(CCc1ccccc1)C(=O)c1ccco1 (configuration not stated)	-8.2	-3.5	1.4	-0.3	·	-0.7	·	·
Cc1c(NC(=S)Nc2ccc(Cl)cc2)c(=O)n(-c2ccccc2)n1C	6.6	1.5	-1.1	13.6	·	4.2	·	·
O=S(=O)(c1ccc(F)cc1)N1CC2CCCN2c2ccc(C(F)(F)F)cc21 (configuration not stated)	8.8	44.5*	-7.2	63.7*	-1.6	3.0	·	·
C/C(=N\Nc1ccc([N+](=O)[O-])cc1)c1ccc(N)cc1	-19.9	-11.5	0.4	7.9	-3.2	-7.2	·	·
Cc1ccc(C)c(N(C(=O)c2nsc(Cl)c2Cl)C(C(=O)NC2CCCC2)c2ccc(O)cc2)c1 (configuration not stated)	-10.5	0.7	2.7	-16.3	2.3	0.8	·	·
CCCCSc1nnc(-c2ccc(C)cc2)c2ccccc12	52.5*	2.3	7.0	7.9	17.7*	32.3	8.8	12.9
CCOc1ccc(Cc2c(Cl)nc(SC)nc2N(C)C)cc1	4.9	-23.5	11.6	-45.2	49.9*	4.1	62.8*	50.4*
N=c1n(Cc2ccccc2)c2ccccc2n1CC(O)c1ccco1 (configuration not stated)	5.7	-22.6	1.6	-59.0	5.7	0.8	·	·
Cc1ccc(/C=C/C(=O)N2CCc3ccccc3C2)cc1	-11.6	-20.2	17.2	-11.0	24.2*	1.3	12.0	13.4
O=C(O)CCc1ccc(-c2ccc(Cl)cc2)o1	-29.7	-28.7	16.8	-36.3	14.7	-4.4	·	·
CC(C)Nc1nc(NC(C)C)nc(SCC(N)=O)n1	-15.5	-1.2	0.7	-2.0	·	2.1	·	·
CCOC(=O)c1c(-n2cccc2)sc2c1CCCC2=O	11.7	11.9	-3.2	1.5	25.4*	16.2	1.4	2.8
CC(C)COc1ccc(C(=O)OC2CC(C)(C)OCC2CN(C)C)cc1 (configuration not stated)	-17.9	-32.5	15.5	-33.9	23.7*	4.7	15.7	30.5*
CC(C)n1nc(C(=O)OCC(=O)c2c[nH]c3ccccc23)c2ccccc2c1=O	45.5	7.2	-2.7	-22.3	-1.7	-7.8	·	·
CC(=O)c1ccc(N2Cc3ccccc3/C2=N\C(=O)Nc2ccc(Cl)cc2)cc1	-33.9	6.3	5.8	14.7	24.4*	-17.9	109.2*	150.5*
CN(C)CCCNS(=O)(=O)c1ccc(N2CCC(c3ccc(Cl)cc3)=N2)cc1	-481.4	7.4	-0.5	2.7	17.7*	-33.3	5.8	14.2

Screening results as filed in PubChem BioAssay.
